For test [1], the target named is Histone deacetylase 1 (Homo sapiens, UniProt Q13547). The test can be described thus: Inhibition of human HDAC1 in presence of dithiothreitol by HDAC fluorescent assay.
The target in test [2] is Histone deacetylase 2 (Homo sapiens, UniProt Q92769). The test can be described thus: Inhibition of HDAC2 in human HeLa cell nuclear extracts in presence of dithiothreitol by HDAC fluorescent assay.
Test [3] deals with MCF7. The test can be described thus: Antiproliferative activity against human MCF7 cells after 48 hrs by MTT assay. It is filed as functional, cell-based. The conditions noted are these: MCF7, 48 h. The gist of the method: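 MCF-7 cells were grown in DMEM with 10% fetal bovine serum at 37 °C under 5% CO₂, then plated and incubated overnight. Compounds were added as 10-fold serial dilutions. MTT (0.5 mg/mL in serum-free medium) was added for 4 h, formazan was dissolved in DMSO, and absorbance was read at 570 nm. IC₅₀ was determined in triplicate, with at least three repeat experiments.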

Results on 14 molecules are retold here after ChEMBL document CHEMBL2021837, “A novel series of l-2-benzyloxycarbonylamino-8-(2-pyridyl)-disulfidyloctanoic acid derivatives as histone deacetylase inhibitors: design, synthesis and molecular modeling study” (Eur J Med Chem, 2012).

A word on the IC50: it is the concentration at which inhibition is half-maximal.

Histone deacetylase 1, sequence (Q13547 whole entry): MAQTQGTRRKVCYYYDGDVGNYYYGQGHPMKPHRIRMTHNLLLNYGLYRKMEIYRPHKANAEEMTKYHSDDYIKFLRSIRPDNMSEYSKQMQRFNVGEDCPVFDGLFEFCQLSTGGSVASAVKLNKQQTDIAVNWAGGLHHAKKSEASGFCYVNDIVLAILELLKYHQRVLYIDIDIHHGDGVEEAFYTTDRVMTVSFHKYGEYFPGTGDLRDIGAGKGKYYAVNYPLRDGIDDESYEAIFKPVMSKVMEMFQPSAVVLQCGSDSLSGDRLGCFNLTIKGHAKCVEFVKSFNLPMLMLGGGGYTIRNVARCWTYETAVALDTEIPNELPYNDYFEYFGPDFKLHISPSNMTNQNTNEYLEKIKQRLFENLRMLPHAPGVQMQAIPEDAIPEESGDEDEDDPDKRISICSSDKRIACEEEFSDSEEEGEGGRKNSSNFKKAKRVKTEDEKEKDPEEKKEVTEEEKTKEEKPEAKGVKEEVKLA
Histone deacetylase 2, sequence (Q92769 whole entry): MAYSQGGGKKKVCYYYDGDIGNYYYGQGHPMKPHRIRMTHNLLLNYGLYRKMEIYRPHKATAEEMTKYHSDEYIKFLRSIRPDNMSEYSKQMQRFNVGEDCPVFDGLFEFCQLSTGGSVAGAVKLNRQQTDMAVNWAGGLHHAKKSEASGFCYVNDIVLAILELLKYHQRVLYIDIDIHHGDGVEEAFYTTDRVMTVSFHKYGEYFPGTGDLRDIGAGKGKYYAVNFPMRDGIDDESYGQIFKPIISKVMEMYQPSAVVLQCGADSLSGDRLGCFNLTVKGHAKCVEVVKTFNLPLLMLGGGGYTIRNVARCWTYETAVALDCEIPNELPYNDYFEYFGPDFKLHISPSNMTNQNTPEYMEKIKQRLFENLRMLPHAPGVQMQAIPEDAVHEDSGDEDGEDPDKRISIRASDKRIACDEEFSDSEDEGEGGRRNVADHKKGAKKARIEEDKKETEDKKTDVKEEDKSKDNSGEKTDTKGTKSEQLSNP

With `O=C(N[C@@H](CCCCCCSSc1ccccn1)C(=O)Nc1ccccc1-c1ccccc1)OCc1ccccc1`, the half-maximal inhibitory concentration (IC50) is 71.2 nM in test [1], 45.2 nM in test [2] and 20800 nM in test [3].

For the molecule `O=C(N[C@@H](CCCCCCSSc1ccccn1)C(=O)OCc1cccc2ccccc12)OCc1ccccc1`, the IC50 in test [1] was determined as 64.7 nM; in test [2], 39.6 nM; in test [3] it was 15300 nM.

As for `O=C(N[C@@H](CCCCCCSSc1ccccn1)C(=O)OCc1cccc([N+](=O)[O-])c1)OCc1ccccc1`, the IC50 in test [1] was found to be 66.7 nM; in test [2] it was 48.5 nM; in test [3], 15200 nM.

Regarding `O=C(N[C@@H](CCCCCCSSc1ccccn1)C(=O)OCc1ccc2ccccc2c1)OCc1ccccc1`, the values for the IC50 in test [1], in test [2] and in test [3] were 65.2 nM, 40.3 nM and 14800 nM, respectively.

Consider `O=C(N[C@@H](CCCCCCSSc1ccccn1)C(=O)NC1c2ccccc2-c2ccccc21)OCc1ccccc1`, for which the values for the half-inhibitory concentration (IC50) in test [1], in test [2] and in test [3] were 68.2 nM, 48.1 nM and 17200 nM, respectively.

For the molecule `O=C(N[C@@H](CCCCCCSSc1ccccn1)C(=O)Nc1cccc2ccccc12)OCc1ccccc1`, the half-inhibitory concentration (IC50) in test [1] was found to be 65.2 nM; in test [2], 38.2 nM; in test [3], 15300 nM.

Take `O=C(N[C@@H](CCCCCCSSc1ccccn1)C(=O)OCc1ccc(-c2ccccc2)cc1)OCc1ccccc1`: the concentration for half-maximal inhibition (IC50) turned out to be 64.1 nM in test [1], 40.7 nM in test [2] and 15600 nM in test [3].

Consider `O=C(N[C@@H](CCCCCCSSc1ccccn1)C(=O)Nc1ccc(-c2ccccc2)cc1)OCc1ccccc1`, for which the IC50 in test [1] amounted to 70.9 nM; in test [2], 46.6 nM; in test [3] it was 18100 nM.

Consider `O=C(N[C@@H](CCCCCCSSc1ccccn1)C(=O)OCc1ccc([N+](=O)[O-])cc1)OCc1ccccc1`, for which the IC50 in test [1] was found to be 64.4 nM; in test [2], 45.5 nM; in test [3], 16900 nM.

With `O=C(N[C@@H](CCCCCCSSc1ccccn1)C(=O)NC1CCCCC1)OCc1ccccc1`, the IC50 in test [1] worked out at 66.9 nM; in test [2], 44.1 nM; in test [3], 19600 nM.

As for `O=C(N[C@@H](CCCCCCSSc1ccccn1)C(=O)OCC1c2ccccc2-c2ccccc21)OCc1ccccc1`, the results for the IC50 in test [1], in test [2] and in test [3] were 7.6 nM, 5.2 nM and 3500 nM, respectively.

In the case of `O=C(N[C@@H](CCCCCCSSc1ccccn1)C(=O)Nc1nc(-c2ccccc2)cs1)OCc1ccccc1`, the results for the IC50 in test [1], in test [2] and in test [3] were 5.1 nM, 3.9 nM and 3200 nM, respectively.

For `O=C(N[C@@H](CCCCCCSSc1ccccn1)C(=O)OCc1c2ccccc2cc2ccccc12)OCc1ccccc1`, the results for the IC50 in test [1], in test [2] and in test [3] were 59.2 nM, 43.6 nM and 14000 nM, respectively.

In test [3], `CC(/C=C/C(=O)NO)=C\[C@@H](C)C(=O)c1ccc(N(C)C)cc1` [TRICHOSTATIN] showed a half-inhibitory concentration (IC50) of 1700 nM.
